Our source for the cytotoxicity values is ChEMBL document CHEMBL4513216, “Probing the Open Global Health Chemical Diversity Library for Multistage-Active Starting Points for Next-Generation Antimalarials” (ACS Infect Dis, 2020).

The series in a line: Toxicity liver stage against HepG2, at 10uM. Format: cell-based. Set-up: test concentration 10 uM, cell line HepG2-A16-CD81EGFP. To be noted: human, HepG2-A16-CD81EGFP cells; read-out: INHIBITION
The gist of the method:
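Uninfected HepG2-A16-CD81EGFP cells, 3 × 10^3 per well, 1536-well, plated on prespotted compound at 10 μM final, parasite-free screening media added to match infected plates; puromycin 10 μM positive, DMSO 0.5% negative; run in parallel with 48 h PbLuc assay at 37 °C, 5% CO2; viability by CellTiter-Glo luminescence, normalized to controls.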
For `COc1ccnc(N2CCN(CC(=O)N3CCOCC3)CC2)n1`, the cytotoxicity at 10 µM is -7.37%.
The result for `C[C@@H](NCc1cccc(Cl)c1)c1onc(-c2ccccc2)c1C(=O)O` reads -4.98%; that for `O=C1N[C@@H]2CCN(C(=O)c3ccccc3)[C@@H]2C(=O)N1c1ccc(F)cc1`, 7.62%; that for `O=C(NCc1ccco1)c1cccc(C(=O)NCc2ccco2)n1`, 5.7%.
As for `CCCc1cc(=O)[nH]c2nnc(SCC(N)=O)n12`, the figure is 13.8%; as for `CC1(C)OCC2(CO1)CN(C(=O)c1ccccc1Br)C2`, -7.31%.
The result for `NC1CCc2c(ccc(=O)n2Cc2ccncc2)C1` (stereo unspecified) reads -4.16%; that for `CC(NC(=O)N1CCN(c2ccc(Cl)cc2)CC1)C(=O)N1CCSCC1` (stereo unspecified), 25.4%; that for `CNC(=O)C1Cn2ccnc2C2(CCN(CCF)CC2)O1` (stereo unspecified), -12.6%.
On to `O=C(COCc1nc(-c2ccncc2)no1)N1CCOCC1`, for which the cytotoxicity at 10 µM is -7.08%.
Consider `COc1ccccc1NC(=O)c1cnc(C2CCN(C(C)=O)C2)nc1C` (stereo unspecified), for which the cytotoxicity at 10 µM was 6.42%.
As for `Cc1ccc2nc(C(=O)N(C)[C@@H]3CC[C@@H](N4CCCC4)[C@@H]3O)cn2c1`, the figure is 1.67%; as for `CC(=O)N1CCN(c2ccnc(C)n2)CC(COc2ccccc2)C1` (stereo unspecified), -6.16%.
As for `CCc1cc(C(=O)N2CCCC2c2nc(O)cc(CC)n2)on1` (stereo unspecified), the figure is -7%; as for `O=C(CS(=O)(=O)Cc1csc(-c2ccc(F)cc2)n1)NCC1CC1`, -3.06%.
As for `O=C(NCc1cc(-c2ccccc2)no1)NCC1CCCO1` (stereo unspecified), the figure is -3.01%; as for `Cc1ccc(N2CCCN(C(=O)CCc3ccsc3)CC2)nn1`, -2.22%; as for `CN1CCN(CCOc2ccc(NC(=O)c3cnc[nH]3)cc2)CC1`, 0.71%.
Take `Cc1ccc(CC(NC(=O)Cn2cnnn2)c2ccccn2)cc1` (stereo unspecified): the cytotoxicity at 10 µM was determined as 1.72%.
The result for `Cc1ncccc1C(=O)NC1CC(=O)N(CC(F)(F)F)C1` (stereo unspecified) reads 1.2%; that for `COc1ccc(-c2nc(CCNC(=O)NCC3CCOC3)co2)cc1` (stereo unspecified), -3.1%; that for `COC(=O)N1CCCC(NC(=O)NCc2csc(C)n2)C1` (stereo unspecified), 3.93%.
With `Cc1ccc(-n2cnnn2)cc1NCC(=O)Nc1ccccc1Cl`, the cytotoxicity at 10 µM is 7.95%.
In the case of `CC(C)Cc1cc(NC(=O)c2ccc3[nH]nnc3c2)n(C)n1`, the cytotoxicity at 10 µM is -7%.
The result for `CN(C)c1nccc(CNC(=O)NCc2ccco2)n1` reads -2.48%; that for `O=C(NCc1ccon1)N1CCC(n2ccc(C(F)(F)F)n2)CC1`, -0.0817%.
As for `O=C(NCc1cccnc1)NC1CCCN(c2ncccn2)C1` (stereo unspecified), the figure is -2.5%.
On to `COCC(O)CNC(=O)Nc1c(F)cc(F)cc1-c1ccccc1` (stereo unspecified), for which the cytotoxicity at 10 µM was -4.17%.
The result for `CC(=O)N1Cc2ccccc2CC1C(=O)Nc1ccc(N(C)C)cn1` (stereo unspecified) reads -1.92%; that for `CCCOC1CCCN(C(=O)c2csc(S(N)(=O)=O)c2)C1` (stereo unspecified), -5.45%; that for `CS(=O)(=O)CCNCc1ccc(OCc2ccncc2)cc1`, -134%.
As for `COc1ccccc1C1(CNCc2ccc([S+](C)[O-])cc2)CC1` (stereo unspecified), the figure is 7.56%; as for `Cc1csc(C(C)(C)NCC(=O)N2CCCC(C(N)=O)C2)n1` (stereo unspecified), 5.73%; as for `Cc1noc(C2CCN(C(=O)c3c(C)noc3C)CC2)n1`, 5.65%.
The result for `CN(C)C(=O)CNC(=O)c1cc(Br)c2c(c1)OCCO2` reads 16.4%.
For the compound `COc1ccc(-n2cnnc2SCC(C)(C)O)cn1`, the cytotoxicity at 10 µM came to 13.5%.
As for `Cc1cc(CN(C)C(=O)NC(C)c2nncn2C)no1` (stereo unspecified), the figure is 8.79%; as for `COCCN1CCO[C@@H]2CN(C(=O)c3ccc4[nH]ccc4c3)CC[C@@H]2C1`, -110%; as for `CC(=O)N1CCCN(C(=O)Nc2ccccc2N2CCOC2=O)CC1`, 0.334%.
The result for `COCC(=O)N1C[C@H]2CNC[C@@]2(C(=O)NCc2nc(C)cc(C)n2)C1` reads 14.7%.
As for `O=C(O)C1(n2ccc(-c3ccco3)n2)CCN(Cc2cccnc2)CC1`, the figure is -131%; as for `CC(C)S(=O)(=O)N1CCC(Cc2cccc(C(=O)O)c2)C1` (stereo unspecified), 1.31%.
Consider `Cc1cc(CN2CCC(C(=O)O)(n3ccc(-c4ccco4)n3)CC2)on1`, for which the cytotoxicity at 10 µM was -131%.
As for `COc1nc(C)c(C(=O)N2CCc3[nH]nc(C4CCCC4)c3C2)s1`, the figure is 7.51%; as for `Cc1cnn(CC(=O)N2CCC3(CCC(=O)N(CCCO)C3)CC2)c1`, -9.44%.
For the compound `Cc1nccn1CCC1CCCCN1Cc1ccc(O)cc1Cl` (stereo unspecified), the cytotoxicity at 10 µM was -4.23%.
The result for `Cc1noc(C)c1CCNc1nccc(CCC(F)(F)F)n1` reads -158%; that for `CCC(CO)n1cnc2scc(C)c2c1=O` (stereo unspecified), -7.37%.
The result for `Cc1ccc(NCCCc2c(C)noc2C)nn1` reads 8.12%.
In the case of `Cn1nccc1CNC(=O)Cn1nc(C(F)(F)F)cc1C1CC1`, the cytotoxicity at 10 µM was -6.36%.
Take `NC(=O)C1(CCCc2cccnc2)CCCN(c2ncccn2)C1` (stereo unspecified): the cytotoxicity at 10 µM was 3.61%.
As for `Cc1nccn1C1CCCN(C(=O)CCOCC(F)(F)F)C1` (stereo unspecified), the figure is -11.4%.
The result for `CNc1snc(C)c1C(=O)N1CCC(Nc2ccc(C)nn2)CC1` reads -8.27%; that for `Cc1ccc(NC2CCN(C(=O)c3c(C)nn(C)c3Cl)CC2)nn1`, -11.6%.
As for `CSCCCN1CCCC1c1noc(C(C)C)n1` (stereo unspecified), the figure is -12.5%; as for `CC(NC(=O)CCc1ccsc1)c1ccc2c(c1)NC(=O)CO2` (stereo unspecified), -6.16%.
Turning to `CC(C)c1nc2n(n1)CC(NCc1nc(-c3ccccn3)no1)CC2` (stereo unspecified), the cytotoxicity at 10 µM was -5.08%.
In the case of `CCc1cccc(OCC(=O)N2CCCC(n3cncn3)C2)c1` (stereo unspecified), the cytotoxicity at 10 µM was -7.62%.
As for `COc1c(C2CCCN2C(=O)c2ccnc(N(C)C)c2)c(C)nn1C` (stereo unspecified), the figure is 1.9%; as for `Cc1ccccc1C(=O)N1CCOCC1CN(C)C` (stereo unspecified), -2.1%.
The result for `CN1CCC(CN2CCC3(CCCN(Cc4ccoc4)C3)C2=O)CC1` (stereo unspecified) reads -12.9%; that for `COCc1cncc2c1CCN(Cc1cccs1)C2`, -0.95%.
The result for `O=C(Cc1ccccc1)N1CCC2(CCN2Cc2ccc(F)cc2)C1` (stereo unspecified) reads 2.17%.
On to `O=C1[C@H]2CN(C(=O)[C@H]3CCCO3)C[C@H]2CN1CCN1CCCC1`, for which the cytotoxicity at 10 µM is -3.66%.
The result for `CN(Cc1cncnc1)Cc1cn2c(n1)CN(C1CCOC1)CC2` (stereo unspecified) reads -9.36%; that for `CC(C)N1CCO[C@H]2CN(C(=O)c3ccncc3F)C[C@H]21`, -146%.
The result for `CN(C)C(=O)[C@H]1C[C@H]2OCC[C@H]2N(CCOc2ccc(Cl)cc2)C1` reads -115%; that for `CCN1CC(=O)NCC12CCN(C(=O)c1ccco1)C2` (stereo unspecified), -2.86%; that for `O=C(c1cccc(F)c1)N1CCC2(CC1)CC(N1CCOCC1)C2`, -8.02%.
The result for `O=S(=O)(N[C@@H]1CCO[C@]2(CCN(CC3CCOCC3)C2)C1)C1CC1` reads -142%.
Consider `O=C1C[C@@H]2CC[C@H](CN1)N2C(=O)CCCc1ccc(Cl)cc1`, for which the cytotoxicity at 10 µM was -7.05%.
